In ChEMBL document CHEMBL4118202, “Chiral analogues of (+)-cyclazosin as potent α1B-adrenoceptor selective antagonist” (Bioorg Med Chem, 2018):

Tests used:
[1] = target: T1, Alpha-1B adrenergic receptor (Rattus norvegicus) (UniProt P15823); experiment: (§1) Antagonist activity at alpha1B adrenergic receptor in Wistar rat spleen assessed as inhibition of phenylephrine-induced contraction incubated for 30 mins in presence of beta-adrenoceptor blocker propranolol hydrochloride; assay type: functional
T1 sequence (whole entry): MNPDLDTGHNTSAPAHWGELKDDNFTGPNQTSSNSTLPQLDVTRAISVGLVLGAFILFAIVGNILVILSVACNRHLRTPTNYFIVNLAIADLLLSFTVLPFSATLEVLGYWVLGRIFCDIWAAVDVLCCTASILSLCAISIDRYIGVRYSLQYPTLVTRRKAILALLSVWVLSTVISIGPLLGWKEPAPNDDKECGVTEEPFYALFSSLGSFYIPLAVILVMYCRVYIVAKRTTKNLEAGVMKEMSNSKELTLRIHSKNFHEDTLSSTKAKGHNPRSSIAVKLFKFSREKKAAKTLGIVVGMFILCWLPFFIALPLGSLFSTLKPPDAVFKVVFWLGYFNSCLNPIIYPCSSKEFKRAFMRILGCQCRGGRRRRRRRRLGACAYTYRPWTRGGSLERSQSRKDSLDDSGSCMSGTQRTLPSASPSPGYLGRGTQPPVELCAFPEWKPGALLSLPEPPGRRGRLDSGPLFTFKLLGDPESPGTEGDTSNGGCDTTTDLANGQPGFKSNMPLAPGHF
Outline: (§2)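 Spleen bisected longitudinally into strips in Krebs with propranolol 4 μM, held at 1 g and equilibrated 2 h. Two isometric cumulative phenylephrine curves, each followed by 30 min washing. Third curve after 30 min vehicle or antagonist. Potency as pA2 (Schild) or pKB at one concentration (van Rossum). Responses as % of control maximum; n ≥ 4.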

[2] = target: T2, Alpha-1D adrenergic receptor (Rattus norvegicus, UniProt P23944); experiment: (§3) Antagonist activity at alpha1D adrenergic receptor in Wistar rat thoracic aorta assessed as inhibition of noradrenaline-induced contraction measured after 30 mins in presence of cocaine hydrochloride and beta-adrenoceptor blocker propranolol hydrochloride; assay type: functional; settings: read-out: pA2 (converted)
T2 sequence (P23944 whole entry): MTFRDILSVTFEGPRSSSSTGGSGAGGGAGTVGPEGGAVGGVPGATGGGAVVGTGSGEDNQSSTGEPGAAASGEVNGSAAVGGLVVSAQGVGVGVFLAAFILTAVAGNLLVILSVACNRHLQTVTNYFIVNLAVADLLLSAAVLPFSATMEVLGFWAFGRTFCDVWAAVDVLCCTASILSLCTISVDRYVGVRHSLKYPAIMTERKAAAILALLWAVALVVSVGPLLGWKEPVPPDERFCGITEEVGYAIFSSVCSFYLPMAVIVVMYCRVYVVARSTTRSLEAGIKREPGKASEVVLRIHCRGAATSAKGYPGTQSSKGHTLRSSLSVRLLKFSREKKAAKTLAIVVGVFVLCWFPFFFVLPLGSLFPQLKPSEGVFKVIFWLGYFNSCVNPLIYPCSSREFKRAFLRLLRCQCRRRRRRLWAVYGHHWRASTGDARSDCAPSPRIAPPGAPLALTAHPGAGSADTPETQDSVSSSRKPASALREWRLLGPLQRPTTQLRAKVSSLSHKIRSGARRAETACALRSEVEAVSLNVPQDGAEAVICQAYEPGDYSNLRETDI
Outline: (§4)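 Helical thoracic aorta strips, endothelium removed (checked by loss of acetylcholine relaxation), in Krebs at 1 g, equilibrated ≥2 h. Isometric cumulative noradrenaline curves at 1 h intervals; the second served as control, the third followed 30 min antagonist.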

[3] = target: T3, Alpha-1D adrenergic receptor (Homo sapiens, UniProt P25100); experiment: Displacement of [3H]prazosin from human alpha1D adrenergic receptor expressed in CHO cell membranes after 30 mins by rapid filtration method
T3 sequence (P25100 whole entry): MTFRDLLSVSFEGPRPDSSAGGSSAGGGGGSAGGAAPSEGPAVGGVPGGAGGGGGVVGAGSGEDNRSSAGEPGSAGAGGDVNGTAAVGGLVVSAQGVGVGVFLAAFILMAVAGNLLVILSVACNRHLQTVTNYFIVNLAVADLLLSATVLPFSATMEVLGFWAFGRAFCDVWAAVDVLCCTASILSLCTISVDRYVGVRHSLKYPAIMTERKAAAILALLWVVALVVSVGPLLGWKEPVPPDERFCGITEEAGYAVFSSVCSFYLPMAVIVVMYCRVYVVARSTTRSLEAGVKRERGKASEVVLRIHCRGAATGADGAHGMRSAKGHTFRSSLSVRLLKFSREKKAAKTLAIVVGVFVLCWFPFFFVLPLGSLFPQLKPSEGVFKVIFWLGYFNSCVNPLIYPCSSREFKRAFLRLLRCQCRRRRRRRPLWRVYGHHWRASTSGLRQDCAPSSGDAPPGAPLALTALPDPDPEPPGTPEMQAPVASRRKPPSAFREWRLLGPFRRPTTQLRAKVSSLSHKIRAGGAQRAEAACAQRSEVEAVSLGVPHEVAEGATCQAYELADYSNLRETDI
Outline: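 Membranes (30 μg protein) from CHO cells stably transfected with the human α1a, α1b or α1d receptor. Incubated 30 min at 25 °C in 50 mM Tris-HCl pH 7.4 with 0.1–0.4 nM [3H]prazosin and competitor 1 pM–10 μM. Nonspecific binding defined by 10 μM phentolamine. Stopped by rapid filtration through PEI-treated filters. IC50 converted to Ki by Cheng-Prusoff; pKi from 2–3 experiments in triplicate.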

[4] = target: T4, Alpha-1A adrenergic receptor (Rattus norvegicus) (UniProt P43140); experiment: Antagonist activity at alpha1A adrenergic receptor in Wistar rat prostatic rat vas deferens assessed as inhibition of noradrenaline-induced contraction preincubated for 30 mins followed by noradrenaline addition measured after 45 mins in presence of cocaine hydrochloride; assay type: functional
T4 sequence (whole entry): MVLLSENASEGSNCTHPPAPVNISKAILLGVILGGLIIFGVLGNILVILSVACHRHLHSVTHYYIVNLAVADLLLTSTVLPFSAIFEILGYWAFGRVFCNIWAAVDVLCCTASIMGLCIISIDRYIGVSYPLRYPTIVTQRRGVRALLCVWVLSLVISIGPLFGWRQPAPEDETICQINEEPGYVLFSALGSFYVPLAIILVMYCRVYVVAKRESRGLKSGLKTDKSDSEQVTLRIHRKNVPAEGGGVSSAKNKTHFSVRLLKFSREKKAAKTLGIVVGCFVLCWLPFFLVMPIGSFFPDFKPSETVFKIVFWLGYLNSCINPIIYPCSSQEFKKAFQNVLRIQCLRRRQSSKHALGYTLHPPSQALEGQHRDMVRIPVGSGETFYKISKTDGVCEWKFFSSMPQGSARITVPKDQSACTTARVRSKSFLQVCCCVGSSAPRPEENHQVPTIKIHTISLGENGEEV
Outline: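 Prostatic rat vas deferens, 2 cm portions, held at 0.35 g in Tyrode (pH 7.4, 37 °C, 95% O2/5% CO2). Cocaine 10 μM added 20 min before the agonist. Tissue equilibrated 45 min and primed twice with 10 μM noradrenaline. Isotonic cumulative noradrenaline curves were run before and after 30 min antagonist. pA2 came from Schild plots (≥3 concentrations); otherwise pKB (van Rossum). n ≥ 4.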

[5] = target: T5, Alpha-1D adrenergic receptor (Rattus norvegicus) (UniProt P23944); experiment: as §3; assay type: functional; outline: as §4
T5 sequence (whole entry): T2 sequence (P23944 whole entry)

[6] = target: T6, Alpha-1B adrenergic receptor (Rattus norvegicus, UniProt P15823); experiment: as §1; assay type: functional; settings: read-out: pA2 (converted); outline: as §2
T6 sequence (P15823 whole entry): T1 sequence (whole entry)

SMILES | pKb [1] | Kb [2] | Ki [3] | pKb [4] | pKb [5] | Kb [6]
CCCN(CCC)c1nc(N2CCN(C(=O)c3ccco3)[C@@H]3CCCC[C@@H]32)nc2cc(OC)c(OC)cc12 | 7.17 | 58.9 nM | 0.0631 nM | 7.02 | – | –
COc1cc2nc(N3CCN(C(=O)C(C)(C)C)[C@H]4CCCC[C@H]43)nc(N)c2cc1OC | 8.26 | 141 nM | 6.17 nM | 7.17 | – | –
CCCN(CCC)c1nc(N2CCN(C(=O)c3ccco3)[C@H]3CCCC[C@H]32)nc2cc(OC)c(OC)cc12 | 7.86 | – | 5.13 nM | 5.89 | 6.22 | –
COc1cc2nc(N3CCN(C(=O)C4COc5ccccc5O4)[C@H]4CCCC[C@H]43)nc(N)c2cc1OC (single isomer, unassigned; (-)) [CYCLODOXAZOSIN] | 8.61 | – | – | – | 7.1 | –
COc1cc2nc(N3CCN(C(=O)Cc4ccc5ccccc5c4)[C@H]4CCCC[C@H]43)nc(N)c2cc1OC | 8.05 | 135 nM | 2.24 nM | 6.56 | – | –
COc1cc2nc(N3CCN(C(C)=O)[C@H]4CCCC[C@H]43)nc(N)c2cc1OC | – | 1700 nM | 105 nM | – | – | 3.02 nM
CCCCCC(=O)N1CCN(c2nc(N)c3cc(OC)c(OC)cc3n2)[C@@H]2CCCC[C@@H]21 | 7.99 | 155 nM | 3.72 nM | 7.06 | – | –
COc1cc2nc(N3CCN(C(C)=O)[C@@H]4CCCC[C@@H]43)nc(N)c2cc1OC | – | 2.19 nM | 0.151 nM | – | – | 0.617 nM
COc1cc2nc(N3CCN(C(=O)COc4c(OC)cccc4C(C)C)[C@H]4CCCC[C@H]43)nc(N)c2cc1OC | – | 58.9 nM | 0.389 nM | – | – | 191 nM
COc1cc2nc(N3CCN(C(=O)OCc4ccccc4)[C@H]4CCCC[C@H]43)nc(N)c2cc1OC | 8.77 | 240 nM | 3.98 nM | – | – | –
COc1cc2nc(N3CCN(C(=O)OCc4ccccc4)[C@@H]4CCCC[C@@H]43)nc(N)c2cc1OC | – | 0.525 nM | 0.0398 nM | – | – | 1.82 nM
